Bioassay records deposited in PubChem by Johns Hopkins Ion Channel Center.
MrgX1 antagonist: antagonists of human MrgX1 receptor, primary screen, HEK293 cells, Fluo-4 calcium flux; 1.3% of 310,000 active; B-score at 10 µM; BAM8-22 antagonism; active compounds read low; AID 588676, 2011; Mas-related G-protein coupled receptor member X1 (Homo sapiens), Q96LB2;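 active = calcium-response B-score plate-corrected more than 3 library SD below zero, starting fluorescence within 5 deviations, no agonist response on first addition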;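 note: peak minus trough fluorescence over baseline after final BAM8-22 challenge near maximal dose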
Target sequence (Q96LB2 whole entry, looked up): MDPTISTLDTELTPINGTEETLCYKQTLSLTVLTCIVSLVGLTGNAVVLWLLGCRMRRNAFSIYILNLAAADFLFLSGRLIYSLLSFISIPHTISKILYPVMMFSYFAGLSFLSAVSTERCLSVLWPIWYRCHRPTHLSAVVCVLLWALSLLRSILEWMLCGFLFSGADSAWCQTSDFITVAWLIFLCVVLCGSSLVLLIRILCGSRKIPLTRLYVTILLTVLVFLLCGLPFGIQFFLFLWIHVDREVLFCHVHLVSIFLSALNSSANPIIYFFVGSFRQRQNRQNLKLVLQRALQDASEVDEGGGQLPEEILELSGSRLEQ
MrgX1 PAM: positive allosteric modulators of MrgX1, primary screen, HEK293 cells, Fluo-4 calcium flux | 0.63% of 310,000 active | B-score at 10 µM | Mas-related G-protein coupled receptor member X1 (Homo sapiens), Q96LB2 | AID 588675, 2011 | FDSS; active compounds read high;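 active = plate-corrected calcium response at least 3 library SD above typical, normal starting fluorescence, not activating the receptor alone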;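 note: compound read alongside a low EC10 to EC30 dose of BAM8-22 agonist; peak minus trough fluorescence over baseline measured at the second addition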
RGS4 pot: RGS4 potentiators or activators, primary screen, cell-based, HEK293 M3R inducible RGS4, calcium flux | carbachol calcium flux Fluo4; active compounds read low | 0.92% of 310,000 active | AID 463111, 2010 | B-score at 10 µM;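 active = B-score of the integrated calcium signal more than 4 SD below the library mean, with starting fluorescence not abnormally high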;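 note: negative B-score means reduced calcium response which marks RGS4 activation or potentiation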
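test system = HEK293 cells with stable M3R and inducible RGS4 | schedule = recording 10 s baseline at 1 Hz, 100 s post-agonist | technique = Fluo4-AM (2 µM) calcium-flux fluorescence, kinetic read | measure = Agonist-evoked peak-minus-minimum fluorescence over baseline, integrated ratio, B score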
RGS4 inh: RGS4 inhibitors, primary screen, cell-based, HEK293 M3R inducible RGS4, calcium flux | Fluo-4 calcium flux; active compounds read high; triggered by carbachol at its EC20 | B-score at 10 µM | 0.45% of 310,000 active;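 active = B-score, a plate-corrected calcium signal, over three deviations above library mean, with baseline fluorescence within five deviations of library mean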;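 note: RGS4 expression induced by doxycycline in cells with stable M3 receptor; B-score is computed from the integrated fluorescence ratio over baseline after carbachol; higher B-score means a larger calcium signal and so more RGS4 inhibition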
Target sequence (P49798 whole entry, looked up): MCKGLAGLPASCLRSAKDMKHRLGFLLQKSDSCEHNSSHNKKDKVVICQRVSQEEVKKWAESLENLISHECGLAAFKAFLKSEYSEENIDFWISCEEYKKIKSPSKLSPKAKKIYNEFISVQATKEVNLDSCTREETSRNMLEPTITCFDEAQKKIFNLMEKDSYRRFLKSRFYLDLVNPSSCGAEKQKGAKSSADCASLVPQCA
MrgX1 agonist: agonists of human MrgX1 receptor, primary screen, HEK293 cells, Fluo-4 calcium flux. B-score at 10 µM. Fluo-4 calcium fluorescence, agonist mode; active compounds read high. 0.44% of 310,000 active;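 active = calcium response B-score plate-corrected fluorescence ratio at least 3 library SD, with starting fluorescence B-score inside 5 SD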
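times = overnight plating, then 30 min 37 °C plus 30 min room-temperature dye loading | assay system = stable human MrgX1 HEK293 cell line | input = fifteen thousand cells per well | signal = kinetic calcium dye fluorescence, Fluo-4 NW | dosing = compound delivered in addition one of three | read-out = B-scored fluorescence response ratio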
MrgX1 ant reconf: MrgX1 receptor antagonists, duplicate retest, confirmation, HEK293 cells, Fluo-4 calcium flux. shares compounds with MrgX1 antagonist. BAM8-22 calcium flux; active compounds read low. remaining BAM8-22 calcium response % of control (active compounds read low), % at 10 µM. 19% of 2,300 active. AID 602420, 2012;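 active = remaining agonist calcium response no higher than 100% minus 3 SD of agonist-only control wells, with starting fluorescence near control levels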;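 note: agonist BAM8-22 given at a near maximal EC90 to ECmax level; peak minus minimum fluorescence divided by baseline after agonist addition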
HEK293 Ca flux: nonspecific calcium signal in parental HEK293, confirmation, counter-screen for MrgX1 antagonist project, parental HEK293 cells, Fluo-4 calcium flux. shares compounds with MrgX1 antagonist. Fluo-4 calcium fluorescence, FDSS. fluorescence ratio F(max-min)/F0 at 10 µM. 2% of 4,000 active. AID 624111, 2012;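 active = duplicate-averaged calcium fluorescence ratio at least three times the standard deviation of buffer wells, a nonspecific response in parental cells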
HEK293 Ca counter: calcium response in parental HEK293 cells, primary screen, counter-screen for MrgX1 allosteric activator project, cell-based, Fluo-4 calcium flux, duplicate; Fluo-4 fluorescence ratio; active compounds read high; fluorescence ratio F(max-min)/F0 at 10 µM; shares compounds with MrgX1 antagonist; 0.4% of 4,000 active;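 active = calcium fluorescence ratio, averaged over duplicates, at least 3 SD of the buffer-well ratio, meaning a nonspecific response in receptor-free cells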;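 note: untransfected parental HEK293 lacking MrgX1 used as counterscreen for MrgX1 allosteric activators; fluorescence change taken during the second addition on a kinetic imager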
HEK293 Ca cntr2: calcium response in parental HEK293 cells, primary screen, counter-screen for MrgX1 agonist project, cell-based, Fluo-4 calcium flux, duplicate, agonist mode; shares compounds with MrgX1 antagonist; Fluo-4 calcium fluorescence (FDSS); active compounds read high; fluorescence ratio F(max-min)/F0 at 10 µM; 8.7% of 4,000 active; AID 624115, 2012;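 active = calcium fluorescence ratio at least three times the spread of buffer wells, meaning a non-specific response in parental cells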
* marks the source's active call; other numbers are inactive results; i = inactive; nt = no result given. Only some compounds are listed: those with a hit (about 3.5% of all), similar ones and a draw of the others.

SMILES	MrgX1 antagonist	MrgX1 PAM	RGS4 pot	RGS4 inh	MrgX1 agonist	MrgX1 ant reconf	HEK293 Ca flux	HEK293 Ca counter	HEK293 Ca cntr2
CCOc1ccc(C2C(C#N)=C(C)NC3=C2C(=O)c2ccccc23)cc1 (stereo unspecified)	i	i	i	i	i	nt	nt	nt	nt
CCc1ccc(N2CC(C(=O)Nc3cc(C)ccc3F)CC2=O)cc1 (stereo unspecified)	-6.9*	i	i	i	i	i	i	i	i
COc1ccc2cc(S(=O)(=O)N3CCOCC3)ccc2c1	i	i	i	i	i	nt	nt	nt	nt
C[C@H](NCc1c[nH]c2ccccc12)c1ccccc1	i	i	i	i	i	nt	nt	nt	nt
CCOP(=O)(OCC)C(NC(=O)Nc1c(C)cc(C)cc1C)c1ccccc1 (stereo unspecified)	i	i	i	i	i	nt	nt	nt	nt
Cc1ccc(-n2c(-c3ccc(Br)cc3)c[n+]3c2CCc2ccc4cccnc4c2-3)cc1	-11*	i	i	i	i	19%*	i	i	i
O/N=C(/c1ccc(F)cc1)C1CC1c1c(F)cccc1Cl (stereo unspecified)	i	i	i	i	i	nt	nt	nt	nt
Cc1ccc(-c2cc(C(=O)NC3=NCCS3)c3ccccc3n2)cc1C	-4.9*	i	i	i	i	i	i	i	i
CCOc1ccc2ccccc2c1CNCCc1ccc(S(N)(=O)=O)cc1	-4.8*	i	i	i	i	55%*	i	i	i
CCOc1ccc(NC(=O)Nc2c(C)n(C)n(-c3ccccc3)c2=O)cc1	i	i	i	i	i	nt	nt	nt	nt
O=C(O)c1ccc(NC(=S)NC(=O)c2ccc(-c3ccccc3)cc2)cc1	-5.2*	i	i	i	i	82%*	i	i	i
O=C(O)CCC(=O)NCc1ccc(F)cc1	-6.3*	i	i	i	i	i	i	i	i
COC(=O)Cn1cnc2c(nnn2-c2ccc(OC)cc2)c1=O	i	i	i	i	i	nt	nt	nt	nt
COc1cc(NC(=O)CCN2CCN(c3ccccc3F)CC2)cc(OC)c1	-4.8*	i	i	i	i	i	i	i	i
COc1cc(NC(=O)CN2C(=O)C(C)N(c3ccc(C)cc3)C2=O)cc(OC)c1 (stereo unspecified)	-6.5*	i	i	i	i	i	i	i	i
Cc1ccc(C(=O)CC(=O)c2ccccc2)cc1	i	i	i	i	i	nt	nt	nt	nt
S=C(NCCCN1CCOCC1)NC1CC1	i	i	i	i	i	nt	nt	nt	nt
Cc1cccc(N2CCN(C(=S)NCCc3ccccc3)CC2)c1C	i	i	i	i	i	nt	nt	nt	nt
